Results: ChEMBL document CHEMBL4385606, “3,5,7-Substituted Pyrazolo[4,3- d]pyrimidine Inhibitors of Cyclin-Dependent Kinases and Their Evaluation in Lymphoma Models” (J Med Chem, 2019)
Calls of active or inactive are those of the source. No cut-off for these calls is given here.

Columns and labels:
SU-DHL10 = experiment: Antiproliferative activity against human SUDHL10 cells assessed as growth inhibition measured after 72 hrs by calcein AM dye-based fluorescence assay; format: functional, cell-based; conditions: SU-DHL10, 72 h
Procedure, shortened: (§1)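 Cells exposed in triplicate to six concentrations for 72 h; calcein AM added for 1 h, live-cell fluorescence read at 485/538 nm (ex/em). GI50 taken from dose-response curves.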

JeKo-1 = experiment: Antiproliferative activity against human JeKo1 cells assessed as growth inhibition measured after 72 hrs by calcein AM dye-based fluorescence assay; format: functional, cell-based; conditions: JeKo-1, 72 h; procedure, shortened: as §1
Mus musculus [1] = experiment: Ex vivo antitumor activity against Maver1 xenografted NSG mouse assessed as down regulation of MCL-1 expression at 10 mg/kg, iv measured after 24 hrs by immunoblotting analysis; format: functional, organism-based
Procedure, shortened: (§2)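 NSG mice bearing palpable s.c. tumors received a single i.v. dose (5 or 10 mg/kg) and were euthanized after 24 h. Excised tumors were filtered through 45 µm nylon mesh, lysed and run on SDS-PAGE, transferred to nitrocellulose, probed overnight with primary antibodies in PBS with 5% milk and 0.1% Tween 20, then peroxidase secondaries, with chemiluminescent detection.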

Mus musculus [2] = experiment: Ex vivo antitumor activity against human Mino cells xenografted NSG mouse decrease in phosphorylation of RNA polymerase 2 C-terminal domain at Ser 2 residue at 5 to 10 mg/kg, iv measured after 24 hrs by immunoblotting analysis; format: functional, organism-based
Procedure, shortened: (§3)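 Female NSG mice, 8-12 weeks old, implanted s.c. with lymphoma cells. Once tumors were palpable, mice received a single tail-vein i.v. dose (5 or 10 mg/kg) of compound dissolved in PBS. Mice were euthanized 24 h later. Tumors were excised, filtered through 45 µm nylon mesh and lysed, then proteins were analysed by immunoblotting.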

Maver1 = experiment: Antitumor activity against human Maver1 cells xenografted in NSG mouse assessed as inhibition of tumor growth at 9 mg/kg measured on day 13 in presence of BCL2 inhibitor venetoclax by caliper method; format: functional, organism-based
Procedure, shortened: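 MAVER-1 cells implanted s.c. in NSG mice. Groups: vehicle n=6, 9 mg/kg n=8, venetoclax 20 mg/kg n=8, combination n=10. Tumors measured daily by caliper in two perpendicular dimensions. Mean volumes ±SD tracked from therapy start (day 1).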

[3] = target: Cyclin-dependent kinase 7 (Homo sapiens) (UniProt P50613); experiment: Inhibition of CDK7 in human Mino cells assessed as decrease in phosphorylation of RNA polymerase 2 C-terminal domain at Ser 2 residue at 12.5 nM by immunoblotting analysis; format: cell-based; conditions: TDE = time-dependent effect
Chain of Cyclin-dependent kinase 7 (Homo sapiens) (P50613 whole entry, the tested form may be a part): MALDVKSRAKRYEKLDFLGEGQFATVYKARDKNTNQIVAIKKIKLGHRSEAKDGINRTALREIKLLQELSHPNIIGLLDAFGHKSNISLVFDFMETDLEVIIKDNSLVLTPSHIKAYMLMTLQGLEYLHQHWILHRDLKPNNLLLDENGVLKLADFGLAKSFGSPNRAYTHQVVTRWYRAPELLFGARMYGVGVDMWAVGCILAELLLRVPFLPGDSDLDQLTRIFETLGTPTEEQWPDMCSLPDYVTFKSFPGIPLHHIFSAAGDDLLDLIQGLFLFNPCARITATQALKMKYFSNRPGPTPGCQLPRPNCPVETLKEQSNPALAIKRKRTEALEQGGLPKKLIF
Procedure, shortened: (§4)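 MINO lymphoma cells were treated at 12.5 nM, with time points over 24 h. Lysates were separated by SDS-PAGE and blotted to nitrocellulose. Phospho-RNA polymerase II CTD (Ser2, Ser5) and phospho-Rb (Ser608, Ser780) were probed with primary antibodies overnight and peroxidase-conjugated secondaries. Detection was by chemiluminescence on a CCD camera.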

Mus musculus [4] = experiment: Ex vivo antitumor activity against human Mino cells xenografted NSG mouse assessed as effect on BCL-2 expression at 5 to 10 mg/kg, iv measured after 24 hrs by immunoblotting analysis; format: functional, organism-based; procedure, shortened: as §2
CCRF-CEM = experiment: Antiproliferative activity against human CEM cells assessed as growth inhibition measured after 72 hrs by calcein AM dye-based fluorescence assay; format: functional, cell-based; procedure, shortened: as §1
[5] = Antiproliferative activity against human UPF1H cells assessed as growth inhibition measured after 72 hrs by calcein AM dye-based fluorescence assay; format: functional, cell-based; procedure, shortened: as §1
[6] = target: Cyclin-dependent kinase 2 (Homo sapiens) (UniProt P24941); experiment: Inhibition of CDK2 in human Mino cells assessed as decrease in phosphorylation of Rb at Ser 780 residue at 12.5 nM by immunoblotting analysis; format: cell-based; conditions: TDE = time-dependent effect; procedure, shortened: as §4
[7] = target: Cyclin-dependent kinase 1/cyclin B1 (Homo sapiens, UniProt P06493); experiment: Inhibition of His-tagged CDK1/Cyclin-B1 (unknown origin) expressed in baculovirus infected Sf9 insect cells using histone H1 as substrate measured in presence of [gamma-33P]ATP
Chain of Cyclin-dependent kinase 1/cyclin B1 (P06493 whole entry): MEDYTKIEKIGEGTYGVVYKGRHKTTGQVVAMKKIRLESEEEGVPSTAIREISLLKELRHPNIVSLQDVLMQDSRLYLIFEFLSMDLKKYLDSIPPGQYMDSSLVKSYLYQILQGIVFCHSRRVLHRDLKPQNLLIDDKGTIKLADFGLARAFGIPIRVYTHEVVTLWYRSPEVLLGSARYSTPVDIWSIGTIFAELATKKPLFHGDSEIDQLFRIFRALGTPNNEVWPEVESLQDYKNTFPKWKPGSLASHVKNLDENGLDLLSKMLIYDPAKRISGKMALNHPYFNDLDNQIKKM
Chain of Cyclin-dependent kinase 1/cyclin B1 (P14635 whole entry, further chain): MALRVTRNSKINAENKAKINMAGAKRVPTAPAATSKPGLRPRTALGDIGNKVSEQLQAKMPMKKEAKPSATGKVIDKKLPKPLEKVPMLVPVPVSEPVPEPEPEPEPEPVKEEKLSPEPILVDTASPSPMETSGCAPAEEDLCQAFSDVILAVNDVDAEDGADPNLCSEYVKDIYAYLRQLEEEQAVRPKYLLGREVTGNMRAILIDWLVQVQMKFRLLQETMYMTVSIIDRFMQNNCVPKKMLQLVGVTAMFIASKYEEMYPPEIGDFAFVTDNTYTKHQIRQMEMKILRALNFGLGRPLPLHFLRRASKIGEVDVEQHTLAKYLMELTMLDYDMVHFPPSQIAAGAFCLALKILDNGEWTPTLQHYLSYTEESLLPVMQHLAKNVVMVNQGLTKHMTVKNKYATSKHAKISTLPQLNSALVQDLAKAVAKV
Procedure, shortened: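 CDK/cyclin complexes tested in triplicate at minimum; IC50 values reported from those replicate determinations.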

Homo sapiens [8] = species: Homo sapiens; experiment: Induction of apoptosis in human Mino cells assessed as induction of PARP1 cleavage at 1.5 to 12.5 nM after 24 hrs by immunoblotting analysis; format: functional, cell-based
Procedure, shortened: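 Lymphoma cell lines were cultured as the providers instruct and exposed to compound at several doses or for several times. Lysates were run on SDS-PAGE and blotted to nitrocellulose. Blots were blocked, incubated overnight with primary antibodies diluted in PBS with 5% milk and 0.1% Tween 20, then with peroxidase-conjugated secondaries, and detected by chemiluminescence on a CCD camera.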

Mus musculus [9] = experiment: Ex vivo antitumor activity against human Mino cells xenografted NSG mouse decrease in phosphorylation of RNA polymerase 2 C-terminal domain at Ser 5 residue at 5 to 10 mg/kg, iv measured after 24 hrs by immunoblotting analysis; format: functional, organism-based; procedure, shortened: as §3
THP-1 = experiment: Antiproliferative activity against human THP1 cells assessed as growth inhibition measured after 72 hrs by calcein AM dye-based fluorescence assay; format: functional, cell-based; conditions: THP-1, 72 h; procedure, shortened: as §1
[10] = target: Cyclin-dependent kinase 9 (Homo sapiens) (UniProt P50750); experiment: Inhibition of CDK9 in human Mino cells assessed as decrease in phosphorylation of RNA polymerase 2 C-terminal domain at Ser 5 residue at 12.5 nM by immunoblotting analysis; format: cell-based; conditions: TDE = time-dependent effect
Chain of Cyclin-dependent kinase 9 (Homo sapiens) (P50750 whole entry, the tested form may be a part): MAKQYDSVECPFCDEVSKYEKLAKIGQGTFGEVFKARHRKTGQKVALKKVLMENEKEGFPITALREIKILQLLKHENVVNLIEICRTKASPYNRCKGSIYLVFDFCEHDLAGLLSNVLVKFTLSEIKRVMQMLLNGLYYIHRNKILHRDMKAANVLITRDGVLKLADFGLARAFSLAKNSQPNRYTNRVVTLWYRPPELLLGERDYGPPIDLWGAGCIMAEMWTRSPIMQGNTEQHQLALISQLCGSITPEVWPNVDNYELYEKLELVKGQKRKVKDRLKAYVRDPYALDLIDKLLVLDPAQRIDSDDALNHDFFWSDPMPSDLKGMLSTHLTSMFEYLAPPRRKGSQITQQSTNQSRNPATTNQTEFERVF
Procedure, shortened: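 MINO lymphoma cells exposed to 12.5 nM for up to 24 h (time course). Lysates separated by SDS-PAGE, transferred to nitrocellulose, probed overnight with specific primary antibodies diluted in PBS with 5% milk and 0.1% Tween 20, then peroxidase-conjugated secondaries; chemiluminescence imaged with a CCD camera.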

Mus musculus [11] = experiment: Ex vivo antitumor activity against human UPF1H cells xenografted NSG mouse assessed as increase in cleaved caspase 7 expression at 5 to 10 mg/kg, iv measured after 24 hrs by immunoblotting analysis; format: functional, organism-based; procedure, shortened: as §3
Mus musculus [12] = experiment: Ex vivo antitumor activity against human Mino cells xenografted NSG mouse assessed as increase in cleaved caspase 9 expression at 5 to 10 mg/kg, iv measured after 24 hrs by immunoblotting analysis; format: functional, organism-based; procedure, shortened: as §2
Homo sapiens [13] = experiment: Antitumor activity against human Mino cells xenografted in NSG mouse assessed as inhibition of tumor growth at 10 mg/kg, iv administered daily measured every day during compound dosing by caliper method; format: functional, organism-based
Procedure, shortened: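 Female NSG mice, 8-12 weeks old, given cells s.c.; once all had palpable tumors, daily i.v. tail-vein dosing at 10 mg/kg in PBS. Two perpendicular tumor diameters measured daily by caliper. Study ended when any mouse's tumor reached ≥2 cm. Groups: MINO n=10, MAVER-1 n=12, Hbl-2 n=8, VFN-M1 PDX n=10.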

Ramos = experiment: Antiproliferative activity against human Ramos cells assessed as growth inhibition measured after 72 hrs by calcein AM dye-based fluorescence assay; format: functional, cell-based; procedure, shortened: as §1
Mus musculus [14] = experiment: Ex vivo antitumor activity against human UPF1H cells xenografted NSG mouse assessed as cleavage of PARP1 at 5 to 10 mg/kg, iv measured after 24 hrs by immunoblotting analysis; format: functional, organism-based; procedure, shortened: as §3
[15] = target: Cyclin-dependent kinase 7 (Homo sapiens) (UniProt P50613); experiment: Inhibition of CDK7 in human Mino cells assessed as decrease in phosphorylation of Rb at Ser 780 residue at 12.5 nM by immunoblotting analysis; format: cell-based; conditions: TDE = time-dependent effect; procedure, shortened: as §4

GI50 (SU-DHL10): 17 nM
IC50 (SU-DHL10): 17 nM
inhibition [3]: Tde
GI50 (CCRF-CEM): 33 nM
IC50 (CCRF-CEM): 33 nM
inhibition [6]: Tde
IC50 [7]: 90 nM
GI50 (THP-1): 19 nM
IC50 (THP-1): 19 nM
inhibition [10]: Tde
GI50 (Ramos): 44 nM
IC50 (Ramos): 44 nM
inhibition [15]: Tde
SMILES: CC(C)c1n[nH]c2c(NCc3ccc(-c4ccccn4)cc3)nc(SCCN)nc12
GI50 (JeKo-1): 14 nM
IC50 (JeKo-1): 14 nM
Activity (Mus musculus [1]): Active
Activity (Mus musculus [2]): Active
TGI (Maver1): Active
Activity (Mus musculus [4]): inactive
GI50 [5]: 25 nM
IC50 [5]: 25 nM
Activity (Homo sapiens [8]): Active
Activity (Mus musculus [9]): Active
Activity (Mus musculus [11]): Active
Activity (Mus musculus [12]): Active
TGI (Homo sapiens [13]): Active
Activity (Mus musculus [14]): Active
